Source: PubChem BioAssay (several laboratories)
An excerpt weighted towards active compounds, which were near 2.8% of everything screened.
p-CIP stab down = p/CIP-EGFP fusion destabilizers, primary screen, fluorescence, F442A cells. Q05BA5. 16 h. decrease of EGFP signal, % at 10 µM. 290,000 tested, 0.01% active;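 active means EGFP signal decrease of at least 30% at 10 µM or well 3 SD below plate mean, unless failing retest; inactive means the rest, including hits failing retest or dose response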
AI-2 QS mod = Vibrio harveyi AI-2 quorum sensing modulators, primary screen, JMH597 strain, luminescence/OD600 ratio | Vibrio harveyi JMH597 AI-2 luminescence/OD600 ratio, 9 h; stronger effect = lower value; strain lacks LuxN and CqsS sensors; 0 = neutral-control median | activity change, % at 7.5 µM | 300,000 tested, 0.4% active; in the data active means activity change below about -75%, passing the limit was not always enough;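 further: luminescence divided by OD600 gain over 9 h not by final OD600 alone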
UBC13 polyUb = UBC13 polyubiquitin chain formation inhibitors, primary screen, biochemical, TR-FRET, uHTS; 330,000 tested, 0.47% active; Ubiquitin-conjugating enzyme E2 N (Homo sapiens), P61088; inhibition, % at 20 µM; in the data active means inhibition above about 45%, passing the limit was not always enough
Target sequence (P61088 whole entry, looked up): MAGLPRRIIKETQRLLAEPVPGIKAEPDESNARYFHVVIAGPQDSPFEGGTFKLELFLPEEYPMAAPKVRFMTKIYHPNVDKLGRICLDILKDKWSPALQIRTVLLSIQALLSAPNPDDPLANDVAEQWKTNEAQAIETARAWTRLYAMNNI
PP1 inh = PP1-alpha phosphatase inhibitors, primary screen, counter-screen for PP5 inhibitor project, biochemical, fluorescence, OMFP substrate, single point | purified PP1alpha | Serine/threonine-protein phosphatase PP1-alpha catalytic subunit (Homo sapiens), P62136 | 320,000 tested, 0.9% active | inhibition, % at 6.7 µM;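 active means inhibition above the mean inhibition of all tested compounds plus 3 SD, computed separately for each screening campaign, cut at about 15% in these data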
Target sequence (P62136 whole entry, looked up): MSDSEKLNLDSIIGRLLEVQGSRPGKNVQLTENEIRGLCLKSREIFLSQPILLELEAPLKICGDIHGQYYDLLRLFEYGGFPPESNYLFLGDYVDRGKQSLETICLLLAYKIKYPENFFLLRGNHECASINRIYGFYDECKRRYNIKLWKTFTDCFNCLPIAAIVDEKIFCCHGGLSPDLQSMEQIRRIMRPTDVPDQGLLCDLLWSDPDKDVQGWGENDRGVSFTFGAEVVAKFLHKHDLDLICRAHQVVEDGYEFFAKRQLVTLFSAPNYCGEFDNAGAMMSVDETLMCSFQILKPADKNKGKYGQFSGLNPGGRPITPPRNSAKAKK
T cruzi inh = inhibitors of intracellular T. cruzi growth, primary screen, luminescence, NIH3T3 host cells | inhibition, % (no concentration beside the values) | T. cruzi beta-gal in NIH3T3, 90 h | 300,000 tested, 1.4% active;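 active means mean inhibition across valid replicates above about 55%, limit read from the data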;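 further: signal also drops with host cell toxicity which is not excluded here; higher percent means less beta-gal luminescence so fewer parasites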
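System: mouse NIH/3T3 fibroblasts infected with β-gal-expressing T. cruzi Tulahuen C4 / Input: NIH/3T3 cells, 5,000 per well / Buffer or medium: Low-serum DMEM with 2% FBS / Probe or stimulus: 5000 reporter trypomastigotes per well / Schedule: ≥90 h infection period, 3 h prior cell attachment / Measured by: GalScreen luminescence, 60 min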
PP1 confirm = PP1 phosphatase inhibitors, confirmation, biochemical, fluorescence, OMFP substrate, triplicate. 1,900 tested, 52% active. purified PP1alpha. inhibition, % at 6.7 µM. shares compounds with PP1 inh;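 active means mean PP1 inhibition above a set limit taken from the earlier primary screen, cut at about 15% in these data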
PP5 inh counter = PP5 phosphatase inhibition by PP1 hits, confirmation, counter-screen for PP1 inhibitor project, biochemical, fluorescence, triplicate | shares compounds with PP1 inh | purified PP5c, OMFP fluorescence | inhibition, % at 6.7 µM | 1,900 tested, 4% active;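 active means mean PP5 inhibition over triplicate wells above about 9.5% taken from the earlier PP1 screen, limit read from the data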
Large screens that a line does not name were inactive (follow-up assays come after a bar, where shown).

Cc1cc(F)ccc1S(=O)(=O)N1CCCOC1CNC(=O)C(=O)NCc1ccccn1 (stereo unspecified)	none
CC1CCN(C(=O)CCc2ccc(Oc3cc([N+](=O)[O-])cc([N+](=O)[O-])c3)cc2)CC1	none
Cc1cc(C)n(-c2nc(NCCN(C)C)c3c4c(sc3n2)COC(C)(C)C4)n1	none
CCn1cc(C(=O)O)c(=O)c2cc(F)c(N3CCN(S(=O)(=O)c4ccc(NC(C)=O)cc4)CC3)cc21	PP1 inh 42 | PP1 confirm 32 | PP5 inh counter inactive
O=C1Nc2ccccc2C1=Nc1ccc(F)cc1	none
O=C(O)c1cc(-c2ccc(N3CCOCC3)cc2)nn1-c1ccccc1Cl	PP1 inh 34 | PP1 confirm 38 | PP5 inh counter inactive
COc1cccc(NC(=O)CN(C)C(=O)CSCC(=O)Nc2ccc(C)cc2)c1	none (no result: p-CIP stab down, AI-2 QS mod, T cruzi inh)
Cc1ccc(C)c(S(=O)(=O)N2CCN(c3nc(-c4cccnc4)nc4ccccc34)CC2)c1	PP1 inh 19 (no result: p-CIP stab down, AI-2 QS mod, T cruzi inh) | PP1 confirm 18 | PP5 inh counter inactive
O=C1c2ccccc2OC2(C=Cc3ccccc3O2)N1Cc1ccccc1 (stereo unspecified)	none
COc1ccc(C(C)(C)C)cc1NC(=O)Cn1cnnn1	none
CCOc1ccc(C2NC(=O)Cc3cc(OC)c(OC)cc32)cc1 (stereo unspecified)	PP1 inh 24 | PP1 confirm inactive | PP5 inh counter inactive
O=C(NCCS(=O)(=O)N1CCN(Cc2ccccc2)CC1)c1ccc(F)cc1	none (no result: p-CIP stab down)
CCOC(=O)C1(CCOC)CCN(Cc2ccc(C3CCCCO3)s2)CC1 (stereo unspecified)	none
O=C(Nc1ccccn1)c1cc2cc([N+](=O)[O-])ccc2s1	PP1 inh 21 | PP1 confirm 18 | PP5 inh counter inactive
COc1ccccc1OCCSc1nc2ccccc2n1CC(N)=O	none
CCOCCCN(C(=O)Cn1nnc(-c2ccc(C)o2)n1)C(C(=O)NCC1CCCO1)c1ccc(F)cc1 (stereo unspecified)	none
Cc1ccc(C)c(N(C(=O)c2snc(C(N)=O)c2N)C(C(=O)NCC2CCCO2)c2ccc(C)o2)c1 (stereo unspecified)	none
Cc1ccc(-c2csc(Cc3nc(-c4ccc5c(c4)CCC(=O)N5)cs3)n2)cc1	PP1 inh 36 | PP1 confirm 16 | PP5 inh counter inactive
COc1ccc(N=Nc2ccc(O)c3ncccc23)cc1	PP1 inh 27 | PP1 confirm 26 | PP5 inh counter inactive
COc1ccc(S(=O)(=O)N2CCC(C(=O)NCCC(=O)Nc3cccc(Cl)c3)CC2)cc1	none
Cc1ccc(C(=O)Nc2nc(-c3ccccn3)cs2)o1	PP1 inh 23 | PP1 confirm inactive | PP5 inh counter inactive
N=C1S/C(=C\c2ccc(-c3cccc(Cl)c3)o2)C(=O)N1c1nccs1	none (no result: UBC13 polyUb)
COC(=O)c1sccc1S(=O)(=O)N1CCCC(N(C)CCc2ccccn2)C1 (stereo unspecified)	none
CC(C)(C)CN1CCC(Oc2cccc(C(=O)N3CCC[C@H]3CO)c2)CC1	none
Cc1c(C(=O)Nc2nc3ccccc3[nH]2)oc2ccccc12	none
Cc1c(C)c(C)c(S(=O)(=O)N2CCNCC2)c(C)c1C	none
COc1cccc(N=Nc2ccc(O)c3ncccc23)c1	PP1 inh 27 | PP1 confirm 23 | PP5 inh counter inactive
CCOc1ccccc1NC(=O)C1C2CCC(O2)C1C(=O)O (stereo unspecified)	PP1 inh 77 | PP1 confirm 16 | PP5 inh counter 31
CCn1cc(C(=O)NCc2ccco2)c(=O)c2cc(F)c(N3CCN(C(=O)c4ccco4)CC3)cc21	PP1 inh 18 | PP1 confirm inactive | PP5 inh counter inactive
CCOc1ccccc1NC(=O)C1C2C=CC(O2)C1C(=O)O (stereo unspecified)	none
CCn1cc(C(=O)NCc2ccco2)c(=O)c2cc(S(=O)(=O)N3CCc4ccccc4C3)ccc21	PP1 inh 19, T cruzi inh 56 | PP1 confirm 18 | PP5 inh counter inactive
Nc1nonc1C(=O)NCCN=Cc1ccccc1O	none
CC1=NN(c2ccccc2)C(=O)/C1=C/c1c(O)n(-c2ccc(F)c(Cl)c2)[nH]c1=O	PP1 inh 18 | PP1 confirm inactive | PP5 inh counter inactive
O=C(Nc1ccc(Oc2ccc3c(c2)C(=O)N(c2ccc(O)cc2)C3=O)cc1)c1cccs1	PP1 inh 22 | PP1 confirm inactive | PP5 inh counter inactive
O=[N+]([O-])c1ccc(CN2CCN(c3ccc(F)cc3)CC2)o1	none (no result: PP1 inh)
Cc1ccc(C(=O)Nc2nnc(NC(=S)Nc3ccccc3)s2)cc1	PP1 inh 21 | PP1 confirm 24 | PP5 inh counter inactive
COc1ccc(S(=O)(=O)N2CCN(c3nc(-c4cccnc4)nc4ccccc34)CC2)cc1	PP1 inh 21 (no result: p-CIP stab down, AI-2 QS mod, T cruzi inh) | PP1 confirm 17 | PP5 inh counter inactive
CCN(CC)C(=O)c1[nH]cnc1C(=O)N[C@@H](Cc1ccccc1)C(=O)OC(C)(C)C	none
COCC(C)n1c(C)cc(C(=O)COC(=O)c2cccn2C)c1C (stereo unspecified)	none (no result: p-CIP stab down, AI-2 QS mod, PP1 inh, T cruzi inh)
CCCN1C(=O)/C(=C/c2ccc(C)s2)SC1=Nc1ccc(OC)cc1	none
O=C(O)c1ccc2ncsc2c1	PP1 inh 19 | PP1 confirm 37 | PP5 inh counter inactive
Cc1ccc2c(c1)N(C)/C(=C/c1cccc[n+]1CCO)S2	T cruzi inh inconclusive
O=C(O)c1ccccc1-c1nc2cc(Cl)ccc2c(=O)n1O	PP1 inh 22 | PP1 confirm 24 | PP5 inh counter inactive
O=C(N/N=C/c1ccccn1)c1ccc(Cl)c(Cl)c1	none
O=S(=O)(O)c1cccc2c(N=Nc3ccc(O)c4ncccc34)cccc12	PP1 inh 47 (no result: UBC13 polyUb) | PP1 confirm 19 | PP5 inh counter inactive
Cc1onc(-c2c(F)cccc2Cl)c1C(=O)OCc1nnc(-c2ccccc2)o1	none (no result: p-CIP stab down, AI-2 QS mod, T cruzi inh)
CCN1CCN(C(=O)C(=O)c2cn(CC(=O)N3CCCC3)c3ccccc23)CC1	none
O=C(O)c1cc(-c2ccc(N3CCOCC3)cc2)nn1-c1ccc(F)cc1F	PP1 inh 24 | PP1 confirm 27 | PP5 inh counter inactive
COc1ccc(N2CCN(c3ccc(NC(=O)/C=C\C(=O)O)cc3)CC2)cc1	PP1 inh 20 | PP1 confirm inactive | PP5 inh counter inactive
CCC(C)COC(=O)C(C#N)c1nc2ccccc2nc1N1CCCCC1 (stereo unspecified)	none
